Laboratory results from ChEMBL document CHEMBL4706503, “A novel pipeline of 2-(benzenesulfonamide)-N-(4-hydroxyphenyl) acetamide analgesics that lack hepatotoxicity and retain antipyresis” (Eur J Med Chem, 2020).
The source made the active and inactive calls. No cut-off for these calls is given here.

Key:
[1] = Hepatotoxicity in CD1 mouse assessed as increase in serum alanine aminotransferase level at 600 mg/kg, po measured after 12 hrs; type: toxicity, organism-based; details: in vivo
Summary of the method: (§1)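 Male CD1 mice fasted 15 h, given 600 mg/kg po, then fed ad libitum for 12 h. Whole blood taken by transcardial perfusion under 5% isoflurane, without anticoagulant, clotted 0.5 h at 25 °C, spun 1000 g 5 min at 4 °C. Serum stored at −80 °C, then assayed with commercial kits. n = 5 mice per compound; vehicle 0.9% NaCl.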

Hepatocyte = test: Hepatotoxicity in primary human hepatocytes assessed as increase in lactate dehydrogenase release at 500 to 1000 uM measured after 3 to 12 hrs by fluorescence based analysis
[2] = Renal toxicity in CD1 mouse assessed as increase in serum creatinine level at 600 mg/kg, po measured after 12 hrs; type: organism-based; details: in vivo; summary of the method: as §1
[3] = Hepatotoxicity in CD1 mouse assessed as increase in serum aspartate aminotransferase level at 600 mg/kg, po measured after 12 hrs; type: toxicity, organism-based; details: in vivo; summary of the method: as §1
[4] = Hepatotoxicity in CD1 mouse assessed as increase in serum alkaline phosphatase level at 600 mg/kg, po measured after 12 hrs; type: toxicity, organism-based; details: in vivo; summary of the method: as §1
Cytochrome P450 2D6 = Cytochrome P450 2D6 (Homo sapiens, UniProt P10635); test: Inhibition of CYP2D6 (unknown origin) in baculosomes preincubated for 20 mins followed by addition of CYP enzyme-specific substrate and NADP+ and measured after 30 mins by fluorescence based analysis; type: ADME
Sequence of Cytochrome P450 2D6 (P10635 whole entry): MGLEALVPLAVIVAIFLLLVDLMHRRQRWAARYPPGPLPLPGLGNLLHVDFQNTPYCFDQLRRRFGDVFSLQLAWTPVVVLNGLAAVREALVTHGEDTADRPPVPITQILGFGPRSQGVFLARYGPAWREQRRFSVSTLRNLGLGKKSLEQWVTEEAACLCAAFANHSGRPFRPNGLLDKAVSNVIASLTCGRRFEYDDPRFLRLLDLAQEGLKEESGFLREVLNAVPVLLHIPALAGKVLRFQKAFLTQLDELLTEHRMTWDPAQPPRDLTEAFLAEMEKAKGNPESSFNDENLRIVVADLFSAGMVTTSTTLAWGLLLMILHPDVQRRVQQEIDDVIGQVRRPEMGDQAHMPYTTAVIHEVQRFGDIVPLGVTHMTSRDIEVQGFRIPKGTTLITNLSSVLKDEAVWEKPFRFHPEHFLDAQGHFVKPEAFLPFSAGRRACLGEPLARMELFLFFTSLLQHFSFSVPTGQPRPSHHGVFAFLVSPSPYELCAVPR
Summary of the method: (§2)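 Vivid fluorogenic screen: each compound was premixed with CYP baculosomes and a regeneration system (glucose-6-phosphate plus G6P dehydrogenase) for 20 min at room temperature. Isozyme-specific substrate and NADP+ were then added for 30 min at room temperature. Reaction stopped with 0.5 M Tris base; metabolite fluorescence read. IC50 taken from 10-point titration curves.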

[5] = Toxicity in CD1 mouse assessed as animal survival rate at 600 mg/kg, ip measured for every 4 hrs upto 48 hrs by Kaplan-Meier plot analysis; type: organism-based; details: in vivo
Summary of the method: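 Male CD1 mice, four groups of n = 20, given 600 mg/kg ip or 0.9% NaCl vehicle; live animals counted every 4 h for 48 h; Kaplan-Meier survival curves plotted.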

[6] = Hepatotoxicity in CD1 mouse assessed as increase in nitrotyrosine formation in liver at 600 mg/kg, po measured after 12 hrs by nitrotyrosine immunostaining based optical microscopy; details: in vivo
[7] = Hepatotoxicity in CD1 mouse assessed as loss of chicken wire hepatic tight junctions at 600 mg/kg, po measured after 12 hrs by ZO-1 staining based optical microscopy; type: toxicity, organism-based; details: in vivo
Summary of the method: (§3)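 At 12 h, mice under 5% isoflurane were exsanguinated with saline and perfusion-fixed with 10% NBF; livers fixed 24 h, moved to 80% EtOH, paraffin-embedded and sectioned. Stains: H&E (100x), nitrotyrosine, ZO-1 (200x; 3D stacks at 1000x), TUNEL (200x).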

HepaRG [8] = test: Hepatotoxicity in human HepaRG cells assessed as increase in lactate dehydrogenase release at 50 to 5000 uM […]; type: toxicity, cell-based; details: dose 50-5000 µM
Rattus norvegicus = test: Analgesic activity in ip dosed complete freund's adjuvant-induced Sprague Dawley rat model of hyperalgesia assessed as inhibition of inflammatory pain measured after 30 mins by von Frey analgesimetric method; type: functional; details: 0.5 h
CYP3A4 = CYP3A4 (Homo sapiens, UniProt P08684); test: Inhibition of CYP3A4 (unknown origin) in baculosomes preincubated for 20 mins followed by addition of CYP enzyme-specific substrate and NADP+ and measured after 30 mins by fluorescence based analysis relative to control
Sequence of CYP3A4 (P08684 whole entry): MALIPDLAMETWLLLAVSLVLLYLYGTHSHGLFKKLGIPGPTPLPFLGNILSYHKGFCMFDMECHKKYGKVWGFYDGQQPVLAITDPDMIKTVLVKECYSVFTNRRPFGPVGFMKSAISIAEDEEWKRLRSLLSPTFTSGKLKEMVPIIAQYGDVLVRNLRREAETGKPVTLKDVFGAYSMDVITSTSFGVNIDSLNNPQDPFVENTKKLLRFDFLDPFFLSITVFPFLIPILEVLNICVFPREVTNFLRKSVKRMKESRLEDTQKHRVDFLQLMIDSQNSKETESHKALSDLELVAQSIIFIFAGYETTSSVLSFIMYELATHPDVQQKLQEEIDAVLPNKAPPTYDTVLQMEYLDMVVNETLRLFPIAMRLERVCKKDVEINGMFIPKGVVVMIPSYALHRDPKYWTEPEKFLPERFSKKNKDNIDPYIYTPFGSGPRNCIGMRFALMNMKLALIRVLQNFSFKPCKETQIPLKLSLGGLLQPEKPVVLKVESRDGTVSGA

CYP2E1 = CYP2E1 (Homo sapiens, UniProt P05181); test: Inhibition of CYP2E1 (unknown origin) in baculosomes preincubated for 20 mins followed by addition of CYP enzyme-specific substrate and NADP+ and measured after 30 mins by fluorescence based analysis relative to control
Sequence of CYP2E1 (P05181 whole entry): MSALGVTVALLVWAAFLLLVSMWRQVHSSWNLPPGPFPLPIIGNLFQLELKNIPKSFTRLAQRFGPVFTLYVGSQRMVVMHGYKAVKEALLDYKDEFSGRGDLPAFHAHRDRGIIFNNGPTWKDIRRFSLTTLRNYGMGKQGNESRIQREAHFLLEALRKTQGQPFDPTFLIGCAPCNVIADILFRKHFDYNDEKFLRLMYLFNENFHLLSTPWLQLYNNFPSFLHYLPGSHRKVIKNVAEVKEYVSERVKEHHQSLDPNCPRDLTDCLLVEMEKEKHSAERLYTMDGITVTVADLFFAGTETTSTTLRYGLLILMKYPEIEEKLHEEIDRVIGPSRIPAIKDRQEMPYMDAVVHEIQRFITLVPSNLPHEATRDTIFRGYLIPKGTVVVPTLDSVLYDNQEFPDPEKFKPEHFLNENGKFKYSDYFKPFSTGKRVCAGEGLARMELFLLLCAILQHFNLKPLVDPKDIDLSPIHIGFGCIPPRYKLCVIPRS

HepaRG [9] = test: Hepatotoxicity in human HepaRG cells assessed as decrease in GSH level at 50 to 5000 uM measured after 6 to 24 hrs by Thiol tracker violet dye based fluorescence analysis; type: toxicity, cell-based; details: dose lower 50 µM, time lower 6 hrs, dose upper 5000 µM, time upper 24 hrs
Summary of the method: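 HepaRG cells (80% confluent, serum-starved 6–8 h) exposed to 50, 100, 1000 or 5000 μM for 6, 12 or 24 h. Medium then removed and cells rinsed with D-PBS-conditioned medium. Cells were stained 30 min with ThiolTracker Violet; fluorescence read at ex 404/em 526 nm and reported as RFU for cellular GSH.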

[10] = Drug metabolism in CD1 mouse serum assessed as NAPQI formation at 600 mg/kg, po measured after 12 hrs by LC-MS/MS analysis; type: ADME, organism-based; details: in vivo
Summary of the method: (§4)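 Male CD1 mice dosed at 600 mg/kg (ip or po). Serum extracted twice with 3 vol ethyl acetate on ice (30 min, 3000 g spin), dried under N2, redissolved in 1:1 MeOH:H2O. LC-MS/MS in positive electrospray MRM mode monitoring m/z 150.3→108.1, identity checked against spiked NAPQI standard retention time (5.1 min).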

[11] = Drug metabolism in CD1 mouse serum assessed as NAPQI formation at 600 mg/kg, ip measured after 12 hrs by LC-MS/MS analysis; type: ADME, organism-based; details: in vivo; summary of the method: as §4
Cytochrome P450 3A4 = Cytochrome P450 3A4 (Homo sapiens, UniProt P08684); test: Inhibition of CYP3A4 (unknown origin) in baculosomes preincubated for 20 mins followed by addition of CYP enzyme-specific substrate and NADP+ and measured after 30 mins by fluorescence based analysis; type: ADME; summary of the method: as §2
Sequence of Cytochrome P450 3A4 (P08684 whole entry): as the sequence (P08684 whole entry) above

[12] = Hepatotoxicity in CD1 mouse assessed as increase in apoptotic nuclei at 600 mg/kg, po measured after 12 hrs by TUNEL staining; type: toxicity, organism-based; details: in vivo; summary of the method: as §3
Mus musculus [13] = test: Antipyretic activity against Baker's yeast-induced hyperthermia model in CD1 mouse at 80 mg/kg, po at 2 hrs post-injection by thermometer based analysis; type: functional, organism-based
Summary of the method: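 Male CD1 mice fasted overnight (15 h); baseline rectal temperature taken, then ip pyrogen (15% baker's yeast, 0.1 mL/kg). Rectal temperature read 4 h later; only febrile animals used, grouped by equal mean temperature. Drug or 0.9% NaCl given po at 80 mg/kg; rectal temperature recorded 2 h later; fall compared with 4 h fever value. Mean ± SEM, n = 10; one-way ANOVA with Sidak post-hoc.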

Mus musculus [14] = test: Analgesic activity in po dosed CD1 mouse assessed as inhibition of acetic acid-induced abdominal writhing treated with acetic acid 25 mins post drug administration and measured after 5 mins for 10 mins; type: functional; details: 40 min
Summary of the method: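 Male CD1 mice fasted 15 h; drug suspended in 0.9% NaCl with ≤10% DMSO given po at 5, 10, 20, 40, 80 mg/kg. 0.4% acetic acid 10 mL/kg ip 25 min later; writhes counted 10 min starting 5 min after acid. Compared to vehicle; mean ± SEM, n > 15 per group; ED50 from dose-response curves.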

[15] = Hepatotoxicity in CD1 mouse assessed as liver architecture at 600 mg/kg, po measured after 12 hrs by hematoxylin and eosin staining based optical microscopy; type: toxicity, organism-based; details: in vivo; summary of the method: as §3
[16] = Hepatotoxicity in CD1 mouse assessed as centrilobular hepatic hemorrhagic necrosis at 600 mg/kg, po measured after 12 hrs by hematoxylin and eosin staining based optical microscopy; type: toxicity, organism-based; details: in vivo; summary of the method: as §3

Compound	Activity [1]	Activity (Hepatocyte)	Activity [2]	Activity [3]	Activity [4]	further results
O=C(CNS(=O)(=O)c1ccccc1C(=O)NC1CCCC1)Nc1ccc(O)cc1	Non-Toxic	Toxic	Non-Toxic	Non-Toxic	Non-Toxic	–
O=C(CNS(=O)(=O)c1ccccc1C(=O)N1CCN(Cc2ccccc2)CC1)Nc1ccc(O)cc1	–	Toxic	–	–	–	–
O=C(CNS(=O)(=O)c1ccccc1C(=O)NCc1cccc(Cl)c1)Nc1ccc(O)cc1	Non-Toxic	Toxic	Non-Toxic	Non-Toxic	Non-Toxic	–
O=C(CNS(=O)(=O)c1ccccc1C(=O)NCc1ccc(Cl)c(Cl)c1)Nc1ccc(O)cc1	Non-Toxic	Non-Toxic	Non-Toxic	Non-Toxic	Non-Toxic	–
O=C(CNS(=O)(=O)c1ccccc1C(=O)NCCc1ccc(O)c(O)c1)Nc1ccc(O)cc1	Non-Toxic	Non-Toxic	Non-Toxic	Non-Toxic	Non-Toxic	IC50 (Cytochrome P450 2D6): > 10 µM; survival at 48 h [5]: 100%; Activity [6]: Non-Toxic; Activity [7]: Non-Toxic; Activity (HepaRG [8]): Non-Toxic; ED50 (Rattus norvegicus): 177 µmol/kg; inhibition at 0.5 h (CYP3A4): 25%; inhibition at 0.5 h (CYP2E1): 25%; Activity (HepaRG [9]): Non-Toxic; Drug metabolism [10]: Metabolite_Notdetected; Drug metabolism [11]: Metabolite_Notdetected; IC50 (Cytochrome P450 3A4): 4.82 µM; Activity [12]: Non-Toxic; Activity (Mus musculus [13]): Active; ED50 (Mus musculus [14]): 14.7 µmol/kg; Activity [15]: Non-Toxic
CN(C)C(=O)c1ccccc1S(=O)(=O)NCC(=O)Nc1ccc(O)cc1	Non-Toxic	Toxic	Non-Toxic	Non-Toxic	Non-Toxic	–
Cc1ccc(CNC(=O)c2ccccc2S(=O)(=O)NCC(=O)Nc2ccc(O)cc2)cc1	Non-Toxic	Toxic	Non-Toxic	Non-Toxic	Non-Toxic	–
CCCCNC(=O)c1ccccc1S(=O)(=O)NCC(=O)Nc1ccc(O)cc1	Non-Toxic	Toxic	Non-Toxic	Non-Toxic	Non-Toxic	–
CC(=O)Nc1ccc(O)cc1 [ACETAMINOPHEN]	Toxic	–	Toxic	Toxic	Toxic	IC50 (Cytochrome P450 2D6): > 10 µM; Activity [6]: Toxic; Activity [7]: Toxic; Activity (HepaRG [8]): Toxic; ED50 (Rattus norvegicus): 245 µmol/kg; Activity [16]: Toxic; Activity (HepaRG [9]): Toxic; Drug metabolism [10]: Metabolite_Detected; Drug metabolism [11]: Metabolite_Detected; Activity [12]: Toxic; Activity (Mus musculus [13]): Active; ED50 (Mus musculus [14]): 68.6 µmol/kg
NC(=O)c1ccccc1S(=O)(=O)NCC(=O)Nc1ccc(O)cc1	–	Toxic	–	–	–	–
O=C(CNS(=O)(=O)c1ccccc1C(=O)NCCc1ccccc1)Nc1ccc(O)cc1	–	Toxic	–	–	–	–
O=C(CNS(=O)(=O)c1ccccc1C(=O)N1CCOCC1)Nc1ccc(O)cc1	–	Non-Toxic	–	–	–	–
O=C(CNS(=O)(=O)c1ccccc1C(=O)NCCN1CCCC1)Nc1ccc(O)cc1	Non-Toxic	Non-Toxic	Non-Toxic	Non-Toxic	Non-Toxic	–
O=C(CNS(=O)(=O)c1ccccc1C(=O)NCc1ccc([N+](=O)[O-])cc1)Nc1ccc(O)cc1	Non-Toxic	Non-Toxic	Non-Toxic	Non-Toxic	Non-Toxic	–
CNC(=O)c1ccccc1S(=O)(=O)NCC(=O)Nc1ccc(O)cc1	Non-Toxic	Non-Toxic	Non-Toxic	Non-Toxic	Non-Toxic	IC50 (Cytochrome P450 2D6): > 10 µM; survival at 48 h [5]: 100%; Activity [6]: Non-Toxic; Activity [7]: Non-Toxic; Activity (HepaRG [8]): Non-Toxic; ED50 (Rattus norvegicus): 198 µmol/kg; Activity (HepaRG [9]): Non-Toxic; Drug metabolism [10]: Metabolite_Notdetected; Drug metabolism [11]: Metabolite_Notdetected; IC50 (Cytochrome P450 3A4): > 10 µM; Activity [12]: Non-Toxic; Activity (Mus musculus [13]): Active; ED50 (Mus musculus [14]): 45.2 µmol/kg; Activity [15]: Non-Toxic
O=C(CNS(=O)(=O)c1ccccc1C(=O)NCc1ccccc1)Nc1ccc(O)cc1	–	Toxic	–	–	–	–
O=C(CNS(=O)(=O)c1ccccc1C(=O)NCc1ccccn1)Nc1ccc(O)cc1	Non-Toxic	Toxic	Non-Toxic	Non-Toxic	Non-Toxic	–
CC(C)NC(=O)c1ccccc1S(=O)(=O)NCC(=O)Nc1ccc(O)cc1	–	Toxic	–	–	–	–
CC(C)CNC(=O)c1ccccc1S(=O)(=O)NCC(=O)Nc1ccc(O)cc1	Non-Toxic	Toxic	Non-Toxic	Non-Toxic	Non-Toxic	–
COc1ccc(CNC(=O)c2ccccc2S(=O)(=O)NCC(=O)Nc2ccc(O)cc2)cc1	Non-Toxic	Toxic	Non-Toxic	Non-Toxic	Non-Toxic	–
